Data as given in ChEMBL document CHEMBL5712071, “BET bromodomain protein inhibition is a therapeutic option for medulloblastoma” (Oncotarget, 2013).
Active and inactive are the calls of the source. The calls are words filed in the database; no cut-off is given here.

Columns and labels:
[1] = test system: UW228; test: Anti-proliferative activity against human UW228 cells assessed as reduction in cell viability incubated for 120 hrs by MTT assay; format: functional, cell-based; conditions: UW228, 120 h
Procedure, shortened: (§1)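 Cells seeded in triplicate at 2 × 10^3 per well and allowed to adhere for 24h. JQ1 was given as serial dilutions in full medium, 1nM-6µM, from a 10 mM DMSO stock. Viability was read by MTT at each time point and IC50 derived from dose-response curves. Culture media were RPMI 1640/10% FCS for HD-MB3 (plus 1% NEAA), ONS-76, Daoy and UW-228, and EMEM/10% FCS for D-283 and D-341.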

[2] = test system: D341 cell line; test: Anti-proliferative activity against human D341 cells assessed as reduction in cell viability incubated for 48 hrs by MTT assay; format: functional, cell-based; conditions: D341, 48 h; procedure, shortened: as §1
[3] = test system: HD-MB03; test: Anti-proliferative activity against human HD-MB03 cells assessed as reduction in cell viability incubated for 96 hrs by MTT assay; format: functional, cell-based; conditions: HD-MB03, 96 h; procedure, shortened: as §1
[4] = test system: Daoy; test: Anti-proliferative activity against human Daoy cells assessed as reduction in cell viability incubated for 72 hrs by MTT assay; format: functional, cell-based; procedure, shortened: as §1
[5] = test system: Daoy; test: Anti-proliferative activity against human Daoy cells assessed as reduction in cell viability incubated for 96 hrs by MTT assay; format: functional, cell-based; procedure, shortened: as §1
[6] = test system: D283 Med; test: Anti-proliferative activity against human D283 cells assessed as reduction in cell viability incubated for 48 hrs by MTT assay; format: functional, cell-based; procedure, shortened: as §1
[7] = test system: D283 Med; test: Anti-proliferative activity against human D283 cells assessed as reduction in cell viability incubated for 72 hrs by MTT assay; format: functional, cell-based; procedure, shortened: as §1
[8] = test system: D283 Med; test: Induction of apoptosis in human D283 cells assessed as increase in population of cells in sub-G1 phase at 500 nM incubated for 72 hrs by ELISA; format: functional, cell-based
[9] = test system: D341 cell line; test: Induction of apoptosis in human D341 cells assessed as increase in population of cells in sub-G1 phase at 500 nM incubated for 72 hrs by ELISA; format: functional, cell-based
[10] = test system: Daoy; test: Induction of apoptosis in human Daoy cells assessed as increase in population of cells in sub-G1 phase at 500 nM incubated for 72 hrs by ELISA; format: functional, cell-based
[11] = test system: ONS-76; test: Induction of apoptosis in human ONS-76 cells assessed as increase in population of cells in G1 phase at 500 nM incubated for 72 hrs by ELISA; format: functional, cell-based
[12] = test system: Daoy; test: Induction of senescence in human Daoy cells assessed as increase in population of cells in G1 phase at 500 nM incubated for 72 hrs by fluorometric SA-beta-gal activity assay; format: functional, cell-based
Procedure, shortened: (§2)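 Senescence read as fluorometric SA-β-gal activity. Cells seeded 2 × 10^3 per well in triplicate and allowed 24h to adhere, then exposed to 500 nM JQ1 or DMSO control for 72h. Assayed per kit protocol. Experiments repeated at least 3 times.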

[13] = test system: D341 cell line; test: Induction of senescence in human D341 cells assessed as increase in population of cells in G1 phase at 500 nM incubated for 72 hrs by fluorometric SA-beta-gal activity assay; format: functional, cell-based; procedure, shortened: as §2
[14] = test system: D283 Med; test: Induction of senescence in human D283 cells assessed as increase in population of cells in G1 phase at 500 nM incubated for 72 hrs by fluorometric SA-beta-gal activity assay; format: functional, cell-based; procedure, shortened: as §2
[15] = test system: D341 cell line; test: Antiproliferative activity against human D341 cells at 500 nM incubated for 72 hrs by BrdU ELISA method; format: functional, cell-based
Procedure, shortened: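 Cells seeded in triplicate at 2 × 10^3 per well with 24h adherence, then treated with 500 nM JQ1 or DMSO control for 72h. Proliferation was measured by BrdU incorporation ELISA. Experiments were run independently at least 3 times.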

[16] = test system: HD-MB03; test: Anti-proliferative activity against human HD-MB03 cells expressing dominant-negative TP53 mutant assessed as reduction in cell viability at 1 to 6000 nM incubated for 72 hrs by MTT assay; format: functional, cell-based; conditions: dose 1-6000 nM
Procedure, shortened: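 HD-MB3 was stably transfected with pMSCV-puro-p53DD and selected in 2 μg/mL puromycin. Cells were seeded in triplicate at 2 × 10^3 per well with 24h adherence, then exposed to serially diluted JQ1 in full medium for 72h. Viability was read by MTT.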

[17] = test system: HD-MB03; test: Inhibition of BRD4 female athymic (nu/nu) mouse xenografted with human HD-MB03 cells as reduction in MYC mRNA expression in tumor at 50 mg/kg, ip administered at 0, 12, 24 and 36 hrs over 2-day course by RT-PCR analysis; format: functional, organism-based
Procedure, shortened: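 Same flank HD-MB3 xenografts in female nu/nu mice. Given 4 i.p. doses of JQ1 50 mg/kg (or DMSO) at 0, 12, 24 and 36h; tumours excised 4h after the last dose and snap-frozen. MYC measured by RT-PCR (mean ± S.D.) or western blot with β-actin loading control, 3 tumours per group.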

[18] = test system: Mus musculus; test: […] of cell proliferation in female athymic (nu/nu) mouse xenografted with human HD-MB03 cells as reduction in number of proliferating cells in tumor at 50 mg/kg, ip administered at 0, 12, 24 and 36 hrs over 2-day course by immunostaining and hematoxylin-eosin staining; format: functional, organism-based
Procedure, shortened: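 HD-MB3 cells in Matrigel (2 × 10^7) injected subcutaneously into the left flank of 4-week-old female nu/nu mice. Given JQ1 50 mg/kg i.p. or DMSO vehicle at 0, 12, 24 and 36h; killed 4h after the last dose. Fixed 5 µm tumour sections underwent pH 6.0 retrieval and Ki67 (1:25) immunostaining with H&E; positive cells quantified, 3 tumours per group.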

[19] = biological target: Bromodomain-containing protein 4 (Homo sapiens) (UniProt O60885); conditions: ONS-76, dose 500.0 nM, time 72.0 hrs
[20] = biological target: Bromodomain-containing protein 4 (Homo sapiens) (UniProt O60885); conditions: Daoy, dose 500.0 nM, time 72.0 hrs
[21] = biological target: Bromodomain-containing protein 4 (Homo sapiens) (UniProt O60885); conditions: UW228, dose 500.0 nM, time 72.0 hrs
[22] = biological target: Bromodomain-containing protein 4 (Homo sapiens) (UniProt O60885); conditions: D283 Med, dose 500.0 nM, time 72.0 hrs
[23] = biological target: Bromodomain-containing protein 4 (Homo sapiens) (UniProt O60885); conditions: HD-MB03, dose 500.0 nM, time 6-24 hrs
[24] = biological target: Bromodomain-containing protein 4 (Homo sapiens) (UniProt O60885); conditions: HD-MB03, dose 500.0 nM, time 96.0 hrs
[25] = biological target: Bromodomain-containing protein 4 (Homo sapiens) (UniProt O60885); conditions: HD-MB03, dose 500.0 nM, time 12.0 hrs

Cc1sc2c(c1C)C(c1ccc(Cl)cc1)=N[C@@H](CC(=O)OC(C)(C)C)c1nnc(C)n1-2
IC50 [1]: 897 nM
IC50 [2]: 924 nM
IC50 [3]: 172 nM
IC50 [4]: > 1000 nM
IC50 [5]: > 1000 nM
IC50 [6]: > 1000 nM
IC50 [7]: 477 nM
Activity [8]: Active
Activity [9]: Active
Activity [10]: Active
Activity [11]: Active
Activity [12]: Active
Activity [13]: Active
Activity [14]: Active
Activity [15]: Active
Activity [16]: inactive
inhibition [17]: Active
Activity [18]: Active
inhibition [19]: Active
inhibition [20]: Active
inhibition [21]: Active
inhibition [22]: Active
inhibition [23]: Active
inhibition [24]: inactive
inhibition [25]: Active
